# Data: ChEMBL document CHEMBL4689842, “EUbOPEN Chemogenomics Library wave 1” (2021)
# Experiments:
# Type in all cases: toxicity, cell-based
# U2OS = assay: Incucyte cell viability with U2OS; conditions: human, 10 µM, compound concentration 10 uM; also: filed as whole numbers so only -1 and 0 and 1 occur
# Fibroblast [1] = assay: Incucyte cell viability with human fibroblast; conditions: 10 µM, compound concentration 10 uM; also: filed as whole numbers so only -1 and 0 and 1 occur
# Fibroblast [2] = assay: Multiplex assay against human fibroblast
# Method in brief: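 Compound was added to live cells that had been stained at seeding with Hoechst33342, BioTracker Green Microtubule Cytoskeleton Dye, MitoTracker Red and Annexin V Alexa Fluor 680, and imaging followed on a CQ1 microscope at 37°C and 5% CO2. CellPathfinder machine-learning gating divided cells into Hoechst high-intensity objects or normal cells, normal cells into healthy, pyknosed or fragmented nuclei, and pyknosed cells into mitotic or apoptotic. Tubulin, mitochondrial-mass and membrane-permeability phenotypes are per cents of healthy-nucleus cells.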
# [3] = 0 h, replicate number 2, timepoint 0 hours
# [4] = 24 h, replicate number 1, timepoint 24 hours
# [5] = 12 h, 1 µM, compound concentration 1 uM, replicate 1
# [6] = 12 h, 1 µM, compound concentration 1 uM, replicate 2
# [7] = 12 h, 10 µM, compound concentration 10 uM, replicate 1
# [8] = 12 h, 10 µM, compound concentration 10 uM, replicate 2
# [9] = 24 h, 1 µM, compound concentration 1 uM, replicate 1
# [10] = 24 h, 1 µM, compound concentration 1 uM, replicate 2
# [11] = 24 h, 10 µM, compound concentration 10 uM, replicate 1
# [12] = 24 h, 10 µM, compound concentration 10 uM, replicate 2
# [13] = 48 h, 1 µM, compound concentration 1 uM, replicate 1
# [14] = 48 h, 1 µM, compound concentration 1 uM, replicate 2
# [15] = 48 h, 10 µM, compound concentration 10 uM, replicate 1
# [16] = 48 h, 10 µM, compound concentration 10 uM, replicate 2
structure (smiles),measurement,setting,value
N#CCNC(=O)c1ccc(-c2ccnc(Nc3ccc(N4CCOCC4)cc3)n2)cc1 [MOMELOTINIB],Growth Rate,U2OS; [3],1
same,Growth Rate,"U2OS; 12 h, replicate number 1, timepoint 12 hours",1
same,Growth Rate,"U2OS; 18 h, replicate number 1, timepoint 18 hours",0
same,Growth Rate,U2OS; [4],0
same,Growth Rate,Fibroblast [1]; [3],0
same,Growth Rate,Fibroblast [1]; [4],1
same,Population Apoptotic (%),Fibroblast [2]; [5],64%
same,Population Fragmented Nuclei (%),Fibroblast [2]; [5],26%
same,Population Healthy Nuclei (%),Fibroblast [2]; [5],40%
same,Population Hoechst High Intensity Objects (%),Fibroblast [2]; [5],11%
same,Population Membrane Permeable-Phenotype (%),Fibroblast [2]; [5],30%
same,Population Mitochondria Different-Phenotype (%),Fibroblast [2]; [5],4%
same,Population Mitotic Cells (%),Fibroblast [2]; [5],35%
same,Population Normal (%),Fibroblast [2]; [5],88%
same,Population Pyknosed Nuclei (%),Fibroblast [2]; [5],33%
same,Population Tubulin-Different-Phenotype (%),Fibroblast [2]; [5],21%
same,Total Cell Count,Fibroblast [2]; [5],117
same,Population Apoptotic (%),Fibroblast [2]; [6],60%
same,Population Fragmented Nuclei (%),Fibroblast [2]; [6],1%
same,Population Healthy Nuclei (%),Fibroblast [2]; [6],88%
same,Population Hoechst High Intensity Objects (%),Fibroblast [2]; [6],8%
same,Population Membrane Permeable-Phenotype (%),Fibroblast [2]; [6],2%
same,Population Mitochondria Different-Phenotype (%),Fibroblast [2]; [6],13%
same,Population Mitotic Cells (%),Fibroblast [2]; [6],40%
same,Population Normal (%),Fibroblast [2]; [6],91%
same,Population Pyknosed Nuclei (%),Fibroblast [2]; [6],9%
same,Population Tubulin-Different-Phenotype (%),Fibroblast [2]; [6],11%
same,Total Cell Count,Fibroblast [2]; [6],3119
same,Population Apoptotic (%),Fibroblast [2]; [7],63%
same,Population Fragmented Nuclei (%),Fibroblast [2]; [7],40%
same,Population Healthy Nuclei (%),Fibroblast [2]; [7],28%
same,Population Hoechst High Intensity Objects (%),Fibroblast [2]; [7],13%
same,Population Membrane Permeable-Phenotype (%),Fibroblast [2]; [7],16%
same,Population Mitochondria Different-Phenotype (%),Fibroblast [2]; [7],10%
same,Population Mitotic Cells (%),Fibroblast [2]; [7],36%
same,Population Normal (%),Fibroblast [2]; [7],86%
same,Population Pyknosed Nuclei (%),Fibroblast [2]; [7],31%
same,Population Tubulin-Different-Phenotype (%),Fibroblast [2]; [7],45%
same,Total Cell Count,Fibroblast [2]; [7],153
same,Population Apoptotic (%),Fibroblast [2]; [8],13%
same,Population Fragmented Nuclei (%),Fibroblast [2]; [8],27%
same,Population Healthy Nuclei (%),Fibroblast [2]; [8],47%
same,Population Hoechst High Intensity Objects (%),Fibroblast [2]; [8],10%
same,Population Membrane Permeable-Phenotype (%),Fibroblast [2]; [8],0%
same,Population Mitochondria Different-Phenotype (%),Fibroblast [2]; [8],6%
same,Population Mitotic Cells (%),Fibroblast [2]; [8],86%
same,Population Normal (%),Fibroblast [2]; [8],89%
same,Population Pyknosed Nuclei (%),Fibroblast [2]; [8],24%
same,Population Tubulin-Different-Phenotype (%),Fibroblast [2]; [8],6%
same,Total Cell Count,Fibroblast [2]; [8],56
same,Population Apoptotic (%),Fibroblast [2]; [9],56%
same,Population Fragmented Nuclei (%),Fibroblast [2]; [9],26%
same,Population Healthy Nuclei (%),Fibroblast [2]; [9],52%
same,Population Hoechst High Intensity Objects (%),Fibroblast [2]; [9],11%
same,Population Membrane Permeable-Phenotype (%),Fibroblast [2]; [9],27%
same,Population Mitochondria Different-Phenotype (%),Fibroblast [2]; [9],0%
same,Population Mitotic Cells (%),Fibroblast [2]; [9],43%
same,Population Normal (%),Fibroblast [2]; [9],88%
same,Population Pyknosed Nuclei (%),Fibroblast [2]; [9],20%
same,Population Tubulin-Different-Phenotype (%),Fibroblast [2]; [9],18%
same,Total Cell Count,Fibroblast [2]; [9],127
same,Population Apoptotic (%),Fibroblast [2]; [10],66%
same,Population Fragmented Nuclei (%),Fibroblast [2]; [10],7%
same,Population Healthy Nuclei (%),Fibroblast [2]; [10],86%
same,Population Hoechst High Intensity Objects (%),Fibroblast [2]; [10],10%
same,Population Membrane Permeable-Phenotype (%),Fibroblast [2]; [10],6%
same,Population Mitochondria Different-Phenotype (%),Fibroblast [2]; [10],15%
same,Population Mitotic Cells (%),Fibroblast [2]; [10],33%
same,Population Normal (%),Fibroblast [2]; [10],89%
same,Population Pyknosed Nuclei (%),Fibroblast [2]; [10],5%
same,Population Tubulin-Different-Phenotype (%),Fibroblast [2]; [10],8%
same,Total Cell Count,Fibroblast [2]; [10],3108
same,Population Apoptotic (%),Fibroblast [2]; [11],48%
same,Population Fragmented Nuclei (%),Fibroblast [2]; [11],39%
same,Population Healthy Nuclei (%),Fibroblast [2]; [11],37%
same,Population Hoechst High Intensity Objects (%),Fibroblast [2]; [11],14%
same,Population Membrane Permeable-Phenotype (%),Fibroblast [2]; [11],29%
same,Population Mitochondria Different-Phenotype (%),Fibroblast [2]; [11],12%
same,Population Mitotic Cells (%),Fibroblast [2]; [11],51%
same,Population Normal (%),Fibroblast [2]; [11],85%
same,Population Pyknosed Nuclei (%),Fibroblast [2]; [11],23%
same,Population Tubulin-Different-Phenotype (%),Fibroblast [2]; [11],46%
same,Total Cell Count,Fibroblast [2]; [11],147
same,Population Apoptotic (%),Fibroblast [2]; [12],45%
same,Population Fragmented Nuclei (%),Fibroblast [2]; [12],31%
same,Population Healthy Nuclei (%),Fibroblast [2]; [12],52%
same,Population Hoechst High Intensity Objects (%),Fibroblast [2]; [12],5%
same,Population Membrane Permeable-Phenotype (%),Fibroblast [2]; [12],28%
same,Population Mitochondria Different-Phenotype (%),Fibroblast [2]; [12],34%
same,Population Mitotic Cells (%),Fibroblast [2]; [12],54%
same,Population Normal (%),Fibroblast [2]; [12],94%
same,Population Pyknosed Nuclei (%),Fibroblast [2]; [12],16%
same,Population Tubulin-Different-Phenotype (%),Fibroblast [2]; [12],14%
same,Total Cell Count,Fibroblast [2]; [12],59
same,Population Apoptotic (%),Fibroblast [2]; [13],44%
same,Population Fragmented Nuclei (%),Fibroblast [2]; [13],34%
same,Population Healthy Nuclei (%),Fibroblast [2]; [13],57%
same,Population Hoechst High Intensity Objects (%),Fibroblast [2]; [13],16%
same,Population Membrane Permeable-Phenotype (%),Fibroblast [2]; [13],16%
same,Population Mitochondria Different-Phenotype (%),Fibroblast [2]; [13],1%
same,Population Mitotic Cells (%),Fibroblast [2]; [13],55%
same,Population Normal (%),Fibroblast [2]; [13],83%
same,Population Pyknosed Nuclei (%),Fibroblast [2]; [13],8%
same,Population Tubulin-Different-Phenotype (%),Fibroblast [2]; [13],17%
same,Total Cell Count,Fibroblast [2]; [13],129
same,Population Apoptotic (%),Fibroblast [2]; [14],80%
same,Population Fragmented Nuclei (%),Fibroblast [2]; [14],33%
same,Population Healthy Nuclei (%),Fibroblast [2]; [14],61%
same,Population Hoechst High Intensity Objects (%),Fibroblast [2]; [14],15%
same,Population Membrane Permeable-Phenotype (%),Fibroblast [2]; [14],4%
same,Population Mitotic Cells (%),Fibroblast [2]; [14],20%
same,Population Normal (%),Fibroblast [2]; [14],84%
same,Population Pyknosed Nuclei (%),Fibroblast [2]; [14],5%
same,Population Tubulin-Different-Phenotype (%),Fibroblast [2]; [14],21%
same,Total Cell Count,Fibroblast [2]; [14],117
same,Population Apoptotic (%),Fibroblast [2]; [15],60%
same,Population Fragmented Nuclei (%),Fibroblast [2]; [15],47%
same,Population Healthy Nuclei (%),Fibroblast [2]; [15],40%
same,Population Hoechst High Intensity Objects (%),Fibroblast [2]; [15],14%
same,Population Membrane Permeable-Phenotype (%),Fibroblast [2]; [15],25%
same,Population Mitochondria Different-Phenotype (%),Fibroblast [2]; [15],9%
same,Population Mitotic Cells (%),Fibroblast [2]; [15],40%
same,Population Normal (%),Fibroblast [2]; [15],85%
same,Population Pyknosed Nuclei (%),Fibroblast [2]; [15],11%
same,Population Tubulin-Different-Phenotype (%),Fibroblast [2]; [15],37%
same,Total Cell Count,Fibroblast [2]; [15],155
same,Population Apoptotic (%),Fibroblast [2]; [16],50%
same,Population Fragmented Nuclei (%),Fibroblast [2]; [16],52%
same,Population Hoechst High Intensity Objects (%),Fibroblast [2]; [16],8%
same,Population Membrane Permeable-Phenotype (%),Fibroblast [2]; [16],11%
same,Population Mitochondria Different-Phenotype (%),Fibroblast [2]; [16],1%
same,Population Mitotic Cells (%),Fibroblast [2]; [16],50%
same,Population Normal (%),Fibroblast [2]; [16],91%
same,Population Pyknosed Nuclei (%),Fibroblast [2]; [16],6%
same,Population Tubulin-Different-Phenotype (%),Fibroblast [2]; [16],58%
same,Total Cell Count,Fibroblast [2]; [16],162
